Source: ChEMBL document CHEMBL1146345, “Synthesis and evaluation of novel 1-(1H-1,2,4-triazol-1-yl)-2-(2,4-difluorophenyl)-3-[(4-substitutedphenyl)-piperazin-1-yl]-propan-2-ols as antifungal agents” (2007)
Values after ≈ are worked out from the molar mass of the structure shown.

Legend:
Assay type in all cases: functional
Candida albicans = assay: Antifungal activity against Candida albicans after 24 hrs by microbroth dilution method
Summary of the method: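 Broth microdilution following NCCLS methods, with drug dilutions in growth medium. Inoculated plates were incubated at 35 C and read at 24 h. MIC80 is the first well showing roughly 80% less growth than the drug-free well. Fluconazole and itraconazole served as positive controls.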

Candida parapsilosis = assay: Antifungal activity against Candida parapsilosis ATCC 22019 by micro-broth dilution method; details: Lodderomyces parapsilosis
Summary of the method: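 Candida parapsilosis ATCC22019 was the quality-control strain tested in every assay. Microbroth dilution followed NCCLS methods, with incubation at 35 C in growth medium. MIC80 is the first well with about 80% growth reduction relative to the drug-free control. Fluconazole and itraconazole were the positive controls.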

Cryptococcus neoformans = assay: Antifungal activity against Cryptococcus neoformans after 72 hrs by micro-broth dilution method
Summary of the method: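 Cryptococcus neoformans was tested by NCCLS broth microdilution, with drug diluted in growth medium and incubation at 35 C. MIC was read at 72 h as MIC80, the first well with about 80% growth reduction compared with the drug-free well. Fluconazole and itraconazole were the positive controls.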

Candida tropicalis = assay: Antifungal activity against Candida tropicalis by micro-broth dilution method
Summary of the method: (§1)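 NCCLS microbroth dilution: drugs diluted in growth medium, inoculated, then incubated at 35 C. The endpoint was MIC80, the first well with approximately 80% less growth than the drug-free well. Fluconazole and itraconazole were run as positive controls.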

Pichia kudriavzevii = assay: Antifungal activity against Candida krusei ATCC 6258 by micro-broth dilution method; summary of the method: as §1
Nakaseomyces glabratus = assay: Antifungal activity against Torulopsis glabrata by micro-broth dilution method; summary of the method: as §1

O=[N+]([O-])c1ccc(/C=N/c2ccc(N3CCN(CC(O)(Cn4cncn4)c4ccc(F)cc4F)CC3)cc2)cc1 (stereo not drawn)
MIC80 (Candida albicans): > 64 µg/mL
MIC80 (Candida parapsilosis): 4 µg/mL (≈ 7.31 µM)
MIC80 (Cryptococcus neoformans): > 64 µg/mL
MIC80 (Candida tropicalis): > 64 µg/mL
MIC80 (Pichia kudriavzevii): 4 µg/mL (≈ 7.31 µM)
MIC80 (Nakaseomyces glabratus): 8 µg/mL (≈ 14.6 µM)

Cc1ccc(/C=N/c2ccc(N3CCN(CC(O)(Cn4cncn4)c4ccc(F)cc4F)CC3)cc2)cc1 (stereo not drawn)
MIC80 (Candida albicans): 1 µg/mL (≈ 1.94 µM)
MIC80 (Candida parapsilosis): 2 µg/mL (≈ 3.87 µM)
MIC80 (Cryptococcus neoformans): > 64 µg/mL
MIC80 (Candida tropicalis): > 64 µg/mL
MIC80 (Pichia kudriavzevii): 4 µg/mL (≈ 7.74 µM)
MIC80 (Nakaseomyces glabratus): 16 µg/mL (≈ 31 µM)

OC(CN1CCN(c2ccc(/N=C/c3ccc4c(c3)OCO4)cc2)CC1)(Cn1cncn1)c1ccc(F)cc1F (stereo not drawn)
MIC80 (Candida albicans): 16 µg/mL (≈ 29.3 µM)
MIC80 (Candida parapsilosis): 2 µg/mL (≈ 3.66 µM)
MIC80 (Cryptococcus neoformans): 32 µg/mL (≈ 58.5 µM)
MIC80 (Candida tropicalis): > 64 µg/mL
MIC80 (Pichia kudriavzevii): 4 µg/mL (≈ 7.32 µM)
MIC80 (Nakaseomyces glabratus): 16 µg/mL (≈ 29.3 µM)

COc1cccc(/C=N/c2ccc(N3CCN(CC(O)(Cn4cncn4)c4ccc(F)cc4F)CC3)cc2)c1O (stereo not drawn)
MIC80 (Candida albicans): > 64 µg/mL
MIC80 (Candida parapsilosis): 4 µg/mL (≈ 7.29 µM)
MIC80 (Cryptococcus neoformans): 64 µg/mL (≈ 117 µM)
MIC80 (Candida tropicalis): > 64 µg/mL
MIC80 (Pichia kudriavzevii): 16 µg/mL (≈ 29.2 µM)
MIC80 (Nakaseomyces glabratus): 16 µg/mL (≈ 29.2 µM)

OC(CN1CCN(c2ccc(/N=C/c3ccc(OCc4ccccc4)cc3)cc2)CC1)(Cn1cncn1)c1ccc(F)cc1F (stereo not drawn)
MIC80 (Candida albicans): 64 µg/mL (≈ 105 µM)
MIC80 (Candida parapsilosis): > 64 µg/mL
MIC80 (Cryptococcus neoformans): 16 µg/mL (≈ 26.3 µM)
MIC80 (Candida tropicalis): > 64 µg/mL
MIC80 (Pichia kudriavzevii): 8 µg/mL (≈ 13.1 µM)
MIC80 (Nakaseomyces glabratus): 32 µg/mL (≈ 52.6 µM)

OC(CN1CCN(c2ccc(/N=C/c3ccc(Cl)cc3)cc2)CC1)(Cn1cncn1)c1ccc(F)cc1F (stereo not drawn)
MIC80 (Candida albicans): 0.5 µg/mL (≈ 0.931 µM)
MIC80 (Candida parapsilosis): 1 µg/mL (≈ 1.86 µM)
MIC80 (Cryptococcus neoformans): 32 µg/mL (≈ 59.6 µM)
MIC80 (Candida tropicalis): > 64 µg/mL
MIC80 (Pichia kudriavzevii): 4 µg/mL (≈ 7.45 µM)
MIC80 (Nakaseomyces glabratus): > 64 µg/mL

Oc1ccc(/C=N/c2ccc(N3CCN(CC(O)(Cn4cncn4)c4ccc(F)cc4F)CC3)cc2)cc1 (stereo not drawn)
MIC80 (Candida albicans): 32 µg/mL (≈ 61.7 µM)
MIC80 (Candida parapsilosis): 1 µg/mL (≈ 1.93 µM)
MIC80 (Cryptococcus neoformans): 4 µg/mL (≈ 7.71 µM)
MIC80 (Candida tropicalis): > 64 µg/mL
MIC80 (Pichia kudriavzevii): 4 µg/mL (≈ 7.71 µM)
MIC80 (Nakaseomyces glabratus): 8 µg/mL (≈ 15.4 µM)

OC(CN1CCN(c2ccc(/N=C/c3ccc(Br)cc3)cc2F)CC1)(Cn1cncn1)c1ccc(F)cc1F (stereo not drawn)
MIC80 (Candida albicans): 32 µg/mL (≈ 53.4 µM)
MIC80 (Candida parapsilosis): 8 µg/mL (≈ 13.3 µM)
MIC80 (Cryptococcus neoformans): 32 µg/mL (≈ 53.4 µM)
MIC80 (Candida tropicalis): > 64 µg/mL
MIC80 (Pichia kudriavzevii): 8 µg/mL (≈ 13.3 µM)
MIC80 (Nakaseomyces glabratus): 16 µg/mL (≈ 26.7 µM)

O=[N+]([O-])c1cccc(/C=N/c2ccc(N3CCN(CC(O)(Cn4cncn4)c4ccc(F)cc4F)CC3)cc2)c1 (stereo not drawn)
MIC80 (Candida albicans): 64 µg/mL (≈ 117 µM)
MIC80 (Candida parapsilosis): 4 µg/mL (≈ 7.31 µM)
MIC80 (Cryptococcus neoformans): 16 µg/mL (≈ 29.2 µM)
MIC80 (Candida tropicalis): > 64 µg/mL
MIC80 (Pichia kudriavzevii): 8 µg/mL (≈ 14.6 µM)
MIC80 (Nakaseomyces glabratus): 4 µg/mL (≈ 7.31 µM)

OC(CN1CCN(c2ccc(/N=C/c3ccc(Cl)cc3)cc2F)CC1)(Cn1cncn1)c1ccc(F)cc1F (stereo not drawn)
MIC80 (Candida albicans): 16 µg/mL (≈ 28.8 µM)
MIC80 (Candida parapsilosis): 16 µg/mL (≈ 28.8 µM)
MIC80 (Cryptococcus neoformans): 32 µg/mL (≈ 57.7 µM)
MIC80 (Candida tropicalis): > 64 µg/mL
MIC80 (Pichia kudriavzevii): 16 µg/mL (≈ 28.8 µM)
MIC80 (Nakaseomyces glabratus): 32 µg/mL (≈ 57.7 µM)

OC(CN1CCN(c2ccc(/N=C/c3ccc(Cl)c(Cl)c3)cc2)CC1)(Cn1cncn1)c1ccc(F)cc1F (stereo not drawn)
MIC80 (Candida albicans): 1 µg/mL (≈ 1.75 µM)
MIC80 (Candida parapsilosis): 8 µg/mL (≈ 14 µM)
MIC80 (Cryptococcus neoformans): > 64 µg/mL
MIC80 (Candida tropicalis): > 64 µg/mL
MIC80 (Pichia kudriavzevii): 16 µg/mL (≈ 28 µM)
MIC80 (Nakaseomyces glabratus): > 64 µg/mL

OC(CN1CCN(c2ccc(/N=C/c3ccc(Cl)cc3Cl)cc2)CC1)(Cn1cncn1)c1ccc(F)cc1F (stereo not drawn)
MIC80 (Candida albicans): > 64 µg/mL
MIC80 (Candida parapsilosis): 8 µg/mL (≈ 14 µM)
MIC80 (Cryptococcus neoformans): 64 µg/mL (≈ 112 µM)
MIC80 (Candida tropicalis): > 64 µg/mL
MIC80 (Pichia kudriavzevii): 8 µg/mL (≈ 14 µM)
MIC80 (Nakaseomyces glabratus): 8 µg/mL (≈ 14 µM)

OC(CN1CCN(c2ccc(/N=C/c3ccc(Br)cc3)cc2)CC1)(Cn1cncn1)c1ccc(F)cc1F (stereo not drawn)
MIC80 (Candida albicans): 64 µg/mL (≈ 110 µM)
MIC80 (Candida parapsilosis): 2 µg/mL (≈ 3.44 µM)
MIC80 (Cryptococcus neoformans): 32 µg/mL (≈ 55 µM)
MIC80 (Candida tropicalis): > 64 µg/mL
MIC80 (Pichia kudriavzevii): 8 µg/mL (≈ 13.8 µM)
MIC80 (Nakaseomyces glabratus): > 64 µg/mL

OC(CN1CCN(c2ccc(/N=C/c3ccc(F)cc3)cc2)CC1)(Cn1cncn1)c1ccc(F)cc1F (stereo not drawn)
MIC80 (Candida albicans): 64 µg/mL (≈ 123 µM)
MIC80 (Candida parapsilosis): 2 µg/mL (≈ 3.84 µM)
MIC80 (Cryptococcus neoformans): 4 µg/mL (≈ 7.68 µM)
MIC80 (Candida tropicalis): > 64 µg/mL
MIC80 (Pichia kudriavzevii): 16 µg/mL (≈ 30.7 µM)
MIC80 (Nakaseomyces glabratus): > 64 µg/mL

OC(CN1CCN(c2ccc(/N=C/c3ccc(F)cc3)cc2F)CC1)(Cn1cncn1)c1ccc(F)cc1F (stereo not drawn)
MIC80 (Candida albicans): 4 µg/mL (≈ 7.43 µM)
MIC80 (Candida parapsilosis): 32 µg/mL (≈ 59.4 µM)
MIC80 (Cryptococcus neoformans): 8 µg/mL (≈ 14.9 µM)
MIC80 (Candida tropicalis): > 64 µg/mL
MIC80 (Pichia kudriavzevii): 8 µg/mL (≈ 14.9 µM)
MIC80 (Nakaseomyces glabratus): 8 µg/mL (≈ 14.9 µM)

OC(Cn1cncn1)(Cn1cncn1)c1ccc(F)cc1F [FLUCONAZOLE]
MIC80 (Candida albicans): 1 µg/mL (≈ 3.27 µM)
MIC80 (Candida parapsilosis): 4 µg/mL (≈ 13.1 µM)
MIC80 (Cryptococcus neoformans): 32 µg/mL (≈ 104 µM)
MIC80 (Candida tropicalis): 64 µg/mL (≈ 209 µM)
MIC80 (Pichia kudriavzevii): 8 µg/mL (≈ 26.1 µM)
MIC80 (Nakaseomyces glabratus): 8 µg/mL (≈ 26.1 µM)

Cc1ccc(/C=N/c2ccc(N3CCN(CC(O)(Cn4cncn4)c4ccc(F)cc4F)CC3)c(F)c2)cc1 (stereo not drawn)
MIC80 (Candida albicans): 16 µg/mL (≈ 29.9 µM)
MIC80 (Candida parapsilosis): 32 µg/mL (≈ 59.9 µM)
MIC80 (Cryptococcus neoformans): 8 µg/mL (≈ 15 µM)
MIC80 (Candida tropicalis): > 64 µg/mL
MIC80 (Pichia kudriavzevii): 16 µg/mL (≈ 29.9 µM)
MIC80 (Nakaseomyces glabratus): 16 µg/mL (≈ 29.9 µM)

OC(CN1CCN(c2ccc(/N=C/c3ccc(OCc4cccc(Cl)c4)cc3)cc2)CC1)(Cn1cncn1)c1ccc(F)cc1F (stereo not drawn)
MIC80 (Candida albicans): > 64 µg/mL
MIC80 (Candida parapsilosis): 16 µg/mL (≈ 24.9 µM)
MIC80 (Cryptococcus neoformans): 64 µg/mL (≈ 99.5 µM)
MIC80 (Candida tropicalis): > 64 µg/mL
MIC80 (Pichia kudriavzevii): 32 µg/mL (≈ 49.8 µM)
MIC80 (Nakaseomyces glabratus): 2 µg/mL (≈ 3.11 µM)
